Source: ChEMBL document CHEMBL1123899, “Nucleic acid related compounds. 51. Synthesis and biological properties of sugar-modified analogues of the nucleoside antibiotics tubercidin, toyocamycin, sangivamycin, and formycin” (1987)
In brackets after ≈: the same amount, converted by molar mass.

Key:
L1210 [1] = experiment: Minimum inhibitory concentration required to reduce incorporation of [methyl-3H]dThd into TCA-insoluble material from murine leukemia L1210 cells; assay type: functional; settings: Mus musculus
How it was run: (§1)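 Murine L1210 leukemia cells; MIC50 is the concentration reducing cell growth, or incorporation of [methyl-3H]dThd into TCA-insoluble material (DNA synthesis), by 50%. Average of at least three separate experiments.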

L1210 [2] = experiment: Minimum inhibitory concentration required to reduce incorporation of [4,5-3H]leucine into TCA-insoluble material from murine leukemia L1210 cells; assay type: functional; settings: Mus musculus
How it was run: (§2)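 Murine L1210 leukemia cells were exposed to compound and incorporation of [4,5-3H]leucine (protein) or [5-3H]Urd (RNA) into TCA-insoluble material was measured. MIC50 is the concentration reducing incorporation by 50%. Values are averages of at least three separate experiments.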

Human alphaherpesvirus 1 = experiment: Minimum inhibitory concentration required to reduce Herpes simplex virus type 1 (HSV-1, strain KOS) induced cytopathogenicity by 50%; assay type: functional
[3] = tested on: Vesicular stomatitis virus; experiment: Minimum inhibitory concentration required to reduce Vesicular stomatitis virus (VSV) induced cytopathogenicity by 50%; assay type: functional
Human respirovirus 3 = experiment: Minimum inhibitory concentration required to reduce parainfluenza type 3 induced cytopathogenicity by 50%; assay type: functional
[4] = tested on: Vesicular stomatitis virus; experiment: Minimum inhibitory concentration required to reduce vesicular stomatitis virus (VSV) induced cytopathogenicity by 50%; assay type: functional
Measles morbillivirus = experiment: Minimum inhibitory concentration required to reduce measles virus induced cytopathogenicity by 50%; assay type: functional
Coxsackievirus B4 = experiment: Minimum inhibitory concentration required to reduce Coxsackie virus type B-4-induced cytopathogenicity by 50%; assay type: functional
Human alphaherpesvirus 2 = experiment: Minimum inhibitory concentration required to reduce Herpes simplex virus type 2 (HSV-2 strain G) induced cytopathogenicity by 50%; assay type: functional
Oryctolagus cuniculus = organism: Oryctolagus cuniculus; experiment: Minimum cytotoxic concentration required to cause a microscopically detectable alteration of normal cell morphology in primary rabbit kidney cells; assay type: functional
How it was run: (§3)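 Cytotoxicity read microscopically as the minimum concentration producing a detectable alteration of normal cell morphology, in PRK, HeLa or Vero cell cultures. Average of two to three separate experiments.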

Poliovirus 1 = experiment: Minimum inhibitory concentration required to reduce Polio virus type 1 induced cytopathogenicity by 50%; assay type: functional; settings: Enterovirus C
HeLa = experiment: Minimum cytotoxic concentration required to cause a microscopically detectable alteration of normal cell morphology in Hela cells; assay type: functional, Homo sapiens; how it was run: as §3
L1210 [5] = experiment: Inhibition of murine leukemia L1210 cell growth; assay type: functional; settings: Mus musculus; how it was run: as §1
L1210 [6] = experiment: Minimum inhibitory concentration required to reduce incorporation of [5-3H]-Urd into TCA-insoluble material from murine leukemia L1210 cells; assay type: functional; settings: Mus musculus; how it was run: as §2
Sindbis virus = experiment: Minimum inhibitory concentration required to reduce sindbis virus induced cytopathogenicity by 50%; assay type: functional
[7] = tested on: Mammalian orthoreovirus 1; experiment: Minimum inhibitory concentration required to reduce reo virus type 1 induced cytopathogenicity by 50%; assay type: functional
Vero = experiment: Minimum cytotoxic concentration required to cause a microscopically detectable alteration of normal cell morphology in Vero cells; assay type: functional, Chlorocebus sabaeus; how it was run: as §3

Row | Structure (SMILES) | MIC50 (L1210 [1]) [µg/mL] | MIC50 (L1210 [2]) [µg/mL] | MIC50 (Human alphaherpesvirus 1) [µg/mL] | MIC50 [3] [µg/mL] | MIC50 (Human respirovirus 3) [µg/mL] | MIC50 [4] [µg/mL] | MIC50 (Measles morbillivirus) [µg/mL] | MIC50 (Coxsackievirus B4; Enterovirus B, read-out: MIC50) [µg/mL] | MIC50 (Human alphaherpesvirus 2) [µg/mL] | MTC (Oryctolagus cuniculus) [µg/mL] | MIC50 (Poliovirus 1) [µg/mL] | MTC (HeLa) [µg/mL] | MIC50 (L1210 [5]) [µg/mL] | MIC50 (L1210 [6]) [µg/mL] | MIC50 (Sindbis virus) [µg/mL] | MIC50 [7] [µg/mL] | MTC (Vero) [µg/mL] | MIC50 (Coxsackievirus B4) [µg/mL]
1 | N#Cc1cn([C@@H]2O[C@H](CO)[C@@H](O)[C@@H]2O)c2ncnc(N)c12 | 14 (≈ 48.1 µM) | 4.8 (≈ 16.5 µM) | 7 (≈ 24 µM) | > 10 | > 10 | > 10 | > 10 | > 10 | 2 (≈ 6.87 µM) | 10 | > 10 | 10 | 2 (≈ 6.87 µM) | 10.3 (≈ 35.4 µM) | > 10 | > 10 | 10 | –
2 | Nc1ncnc2c([C@@H]3O[C@H](CO)[C@@H](O)[C@H]3O)[nH]nc12 [FORMYCIN] | 7.5 (≈ 28.1 µM) | 5.5 (≈ 20.6 µM) | 10 (≈ 37.4 µM) | > 1 | 2 (≈ 7.48 µM) | 10 (≈ 37.4 µM) | > 10 | – | 8 (≈ 29.9 µM) | 20 | > 1 | 1 | 3.7 (≈ 13.8 µM) | 25.7 (≈ 96.2 µM) | > 10 | > 10 | 10 | –
3 | N#Cc1cn(C2OC(CO)CC2O)c2ncnc(N)c12 (centres undefined) | 93 (≈ 338 µM) | 0.113 (≈ 0.411 µM) | > 0.4 | > 1 | 0.4 (≈ 1.45 µM) | > 1 | > 1 | 0.7 (≈ 2.54 µM) | > 0.4 | 1 | > 1 | 1 | 0.02 (≈ 0.0727 µM) | 0.16 (≈ 0.581 µM) | 0.7 (≈ 2.54 µM) | 0.7 (≈ 2.54 µM) | 1 | >1
4 | Nc1ncnc2c(C3OC(CO)CC3O)n[nH]c12 (centres undefined) | > 1000 | > 1000 | > 400 | > 400 | > 400 | > 400 | 100 (≈ 398 µM) | > 400 | – | >400 | > 400 | >400 | > 1000 | > 1000 | > 400 | > 400 | >400 | –
5 | NC(=O)c1cn([C@@H]2O[C@H](CO)[C@@H](O)[C@@H]2O)c2ncnc(N)c12 | 50 (≈ 162 µM) | 2.2 (≈ 7.11 µM) | 4 (≈ 12.9 µM) | 1.5 (≈ 4.85 µM) | 1 (≈ 3.23 µM) | 3 (≈ 9.7 µM) | 10 (≈ 32.3 µM) | – | 1 (≈ 3.23 µM) | 40 | > 10 | 10 | 0.98 (≈ 3.17 µM) | 5.85 (≈ 18.9 µM) | > 40 | 6 (≈ 19.4 µM) | 40 | –
6 | N#Cc1cn([C@H]2C[C@H](O)[C@@H](CO)O2)c2ncnc(N)c12 | 10 (≈ 36.3 µM) | 0.265 (≈ 0.963 µM) | > 1 | 0.08 (≈ 0.291 µM) | > 1 | 0.5 (≈ 1.82 µM) | 0.5 (≈ 1.82 µM) | – | 0.3 (≈ 1.09 µM) | 4 | > 4 | 4 | 0.109 (≈ 0.396 µM) | 0.34 (≈ 1.24 µM) | > 1 | > 1 | 1 | –
7 | NC(=O)c1cn([C@H]2C[C@H](O)[C@@H](CO)O2)c2ncnc(N)c12 | 16 (≈ 54.6 µM) | – | 2 (≈ 6.82 µM) | 1 (≈ 3.41 µM) | > 10 | 2 (≈ 6.82 µM) | > 10 | – | 1 (≈ 3.41 µM) | 10 | > 10 | 10 | 1.21 (≈ 4.13 µM) | – | > 10 | > 10 | 10 | –
8 | Nc1ncnc2c1ccn2[C@@H]1O[C@H](CO)[C@@H](O)[C@@H]1O | 32 (≈ 120 µM) | 151 (≈ 567 µM) | 125 (≈ 469 µM) | > 350 | 300 (≈ 1130 µM) | > 400 | > 400 | > 400 | 40 (≈ 150 µM) | >400 | > 400 | >400 | 7 (≈ 26.3 µM) | 237 (≈ 890 µM) | > 400 | > 400 | >400 | –
9 | Nc1ncnc2c1ccn2[C@@H]1O[C@H](CO)[C@H](O)[C@H]1O | 6.7 (≈ 25.2 µM) | – | 0.2 (≈ 0.751 µM) | > 4 | > 40 | > 10 | > 40 | – | 0.07 (≈ 0.263 µM) | 10 | > 4 | 4 | 0.248 (≈ 0.931 µM) | – | > 40 | > 40 | 40 | –
